Each block holds one molecule with its values, some of them ahead of it. Active and inactive are the calls of the source. No cut-off for these calls is given here.
Legend:
[1] = biological target: Mast/stem cell growth factor receptor Kit (Homo sapiens, UniProt P10721); assay: Inhibition of wild type TEL fused c-KIT (unknown origin) transfected in mouse BAF3 cells assessed as growth inhibition after 72 hrs by CCK8 assay; type: cell-based; conditions: baf3, 72 h
How it was run: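 IL-3 independent BaF3 cells stably expressing tel-c-KIT wt or tel-c-KIT T670I, grown in RPMI 1640 with 10% FBS, 2% L-glutamine, 37 °C, 5% CO2. Suspension cells at 1.5 to 5 × 10^4 cells/mL mixed with serial compound dilutions and incubated 72 h. Viability read by CCK-8 absorbance at 450 nm, normalized to DMSO; GI50 from curve fit. Selectivity is wt GI50 over T670I GI50.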

[2] = system: Mast/stem cell growth factor receptor Kit (Homo sapiens), P10721 [T670I]; assay: Inhibition of TEL fused c-KIT T670I mutant (unknown origin) transfected in mouse BAF3 cells assessed as growth inhibition after 72 hrs by CCK8 assay; type: cell-based
Sequence of Mast/stem cell growth factor receptor Kit (Homo sapiens), P10721 [T670I] (P10721 whole entry T670I, the tested form may be a part): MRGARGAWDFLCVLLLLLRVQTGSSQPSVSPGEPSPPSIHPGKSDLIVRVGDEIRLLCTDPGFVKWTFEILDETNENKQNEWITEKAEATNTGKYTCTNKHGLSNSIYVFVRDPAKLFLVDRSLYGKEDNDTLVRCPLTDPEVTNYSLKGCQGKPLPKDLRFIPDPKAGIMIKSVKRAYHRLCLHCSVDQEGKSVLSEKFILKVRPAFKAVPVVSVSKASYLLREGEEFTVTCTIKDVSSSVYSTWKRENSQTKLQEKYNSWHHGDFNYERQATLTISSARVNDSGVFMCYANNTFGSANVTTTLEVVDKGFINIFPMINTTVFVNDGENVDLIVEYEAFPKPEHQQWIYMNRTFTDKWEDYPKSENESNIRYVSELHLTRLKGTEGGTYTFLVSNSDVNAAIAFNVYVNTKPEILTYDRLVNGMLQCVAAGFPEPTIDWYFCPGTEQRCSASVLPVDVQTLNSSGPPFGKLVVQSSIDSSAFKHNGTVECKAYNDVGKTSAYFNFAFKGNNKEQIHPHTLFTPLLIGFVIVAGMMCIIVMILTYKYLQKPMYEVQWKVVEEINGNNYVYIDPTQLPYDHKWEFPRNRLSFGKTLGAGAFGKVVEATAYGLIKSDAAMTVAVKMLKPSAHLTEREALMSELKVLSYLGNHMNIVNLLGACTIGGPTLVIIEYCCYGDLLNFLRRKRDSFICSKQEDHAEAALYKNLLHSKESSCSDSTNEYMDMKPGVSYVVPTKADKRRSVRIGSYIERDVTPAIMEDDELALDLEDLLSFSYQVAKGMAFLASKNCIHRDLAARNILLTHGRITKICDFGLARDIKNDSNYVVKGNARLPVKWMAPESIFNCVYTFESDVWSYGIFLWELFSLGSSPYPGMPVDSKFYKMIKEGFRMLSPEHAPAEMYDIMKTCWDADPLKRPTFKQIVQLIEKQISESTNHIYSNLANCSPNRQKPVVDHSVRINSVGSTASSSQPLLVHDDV
How it was run: (§1)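 Tel-c-KIT-transformed BaF3 lines (IL-3 independent) kept in RPMI 1640 with 10% FBS, 2% L-glutamine and pen/strep. Cells at 1.5 to 5 × 10^4 cells/mL mixed with graded compound and incubated 72 h at 37 °C, 5% CO2. Viability by CCK-8 absorbance at 450 nm, normalized to DMSO. GI50 from dose–response fit.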

[3] = system: Mast/stem cell growth factor receptor Kit (Homo sapiens), P10721 [V559D]; assay: Inhibition of TEL fused c-KIT V559D mutant (unknown origin) transfected in mouse BAF3 cells assessed as growth inhibition after 72 hrs by CCK8 assay; type: cell-based; how it was run: as §1
Sequence of Mast/stem cell growth factor receptor Kit (Homo sapiens), P10721 [V559D] (P10721 whole entry V559D, the tested form may be a part): as the sequence (P10721 whole entry T670I, the tested form may be a part) above, with V559D, I670T counted along it

[4] = system: Mast/stem cell growth factor receptor Kit (Homo sapiens), P10721 [V559A]; assay: Inhibition of TEL fused c-KIT V559A mutant (unknown origin) transfected in mouse BAF3 cells assessed as growth inhibition after 72 hrs by CCK8 assay; type: cell-based; how it was run: as §1
Sequence of Mast/stem cell growth factor receptor Kit (Homo sapiens), P10721 [V559A] (P10721 whole entry V559A, the tested form may be a part): as the sequence (P10721 whole entry T670I, the tested form may be a part) above, with V559A, I670T counted along it

[5] = system: Mast/stem cell growth factor receptor Kit (Homo sapiens), P10721 [V559G]; assay: Inhibition of TEL fused c-KIT V559G mutant (unknown origin) transfected in mouse BAF3 cells assessed as growth inhibition after 72 hrs by CCK8 assay; type: cell-based; how it was run: as §1
Sequence of Mast/stem cell growth factor receptor Kit (Homo sapiens), P10721 [V559G] (P10721 whole entry V559G, the tested form may be a part): as the sequence (P10721 whole entry T670I, the tested form may be a part) above, with V559G, I670T counted along it

[6] = system: Mast/stem cell growth factor receptor Kit (Homo sapiens), P10721 [L576P]; assay: Inhibition of TEL fused c-KIT L576P mutant (unknown origin) transfected in mouse BAF3 cells assessed as growth inhibition after 72 hrs by CCK8 assay; type: cell-based; how it was run: as §1
Sequence of Mast/stem cell growth factor receptor Kit (Homo sapiens), P10721 [L576P] (P10721 whole entry L576P, the tested form may be a part): as the sequence (P10721 whole entry T670I, the tested form may be a part) above, with L576P, I670T counted along it

[7] = system: Mast/stem cell growth factor receptor Kit (Homo sapiens), P10721 [V559D,V654A]; assay: Inhibition of TEL fused c-KIT V654A/V559D double mutant (unknown origin) transfected in mouse BAF3 cells assessed as growth inhibition after 72 hrs by CCK8 assay; type: cell-based; how it was run: as §1
Sequence of Mast/stem cell growth factor receptor Kit (Homo sapiens), P10721 [V559D,V654A] (P10721 whole entry V559D/V654A, the tested form may be a part): as the sequence (P10721 whole entry T670I, the tested form may be a part) above, with V559D, V654A, I670T counted along it

[8] = system: Mast/stem cell growth factor receptor Kit (Homo sapiens), P10721 [V654A]; assay: Inhibition of TEL fused c-KIT V654A mutant (unknown origin) transfected in mouse BAF3 cells assessed as growth inhibition after 72 hrs by CCK8 assay; type: cell-based; how it was run: as §1
Sequence of Mast/stem cell growth factor receptor Kit (Homo sapiens), P10721 [V654A] (P10721 whole entry V654A, the tested form may be a part): as the sequence (P10721 whole entry T670I, the tested form may be a part) above, with V654A, I670T counted along it

[9] = system: Mast/stem cell growth factor receptor Kit (Homo sapiens), P10721 [V559D,T670I]; assay: Inhibition of TEL fused c-KIT T670I/V559D double mutant (unknown origin) transfected in mouse BAF3 cells assessed as growth inhibition after 72 hrs by CCK8 assay; type: cell-based; how it was run: as §1
Sequence of Mast/stem cell growth factor receptor Kit (Homo sapiens), P10721 [V559D,T670I] (P10721 whole entry V559D/T670I, the tested form may be a part): as the sequence (P10721 whole entry T670I, the tested form may be a part) above, with V559D counted along it

[10] = system: Mast/stem cell growth factor receptor Kit (Homo sapiens), P10721 [D816V]; assay: Inhibition of TEL fused c-KIT D816V mutant (unknown origin) transfected in mouse BAF3 cells assessed as growth inhibition after 72 hrs by CCK8 assay; type: cell-based; how it was run: as §1
Sequence of Mast/stem cell growth factor receptor Kit (Homo sapiens), P10721 [D816V] (P10721 whole entry D816V, the tested form may be a part): as the sequence (P10721 whole entry T670I, the tested form may be a part) above, with I670T, D816V counted along it

[11] = system: Mast/stem cell growth factor receptor Kit (Homo sapiens), P10721 [D816H]; assay: Inhibition of TEL fused c-KIT D816H mutant (unknown origin) transfected in mouse BAF3 cells assessed as growth inhibition after 72 hrs by CCK8 assay; type: cell-based; how it was run: as §1
Sequence of Mast/stem cell growth factor receptor Kit (Homo sapiens), P10721 [D816H] (P10721 whole entry D816H, the tested form may be a part): as the sequence (P10721 whole entry T670I, the tested form may be a part) above, with I670T, D816H counted along it

[12] = system: Mast/stem cell growth factor receptor Kit (Homo sapiens), P10721 [D820E]; assay: Inhibition of TEL fused c-KIT D820E mutant (unknown origin) transfected in mouse BAF3 cells assessed as growth inhibition after 72 hrs by CCK8 assay; type: cell-based; how it was run: as §1
Sequence of Mast/stem cell growth factor receptor Kit (Homo sapiens), P10721 [D820E] (P10721 whole entry D820E, the tested form may be a part): as the sequence (P10721 whole entry T670I, the tested form may be a part) above, with I670T, D820E counted along it

[13] = system: Mast/stem cell growth factor receptor Kit (Homo sapiens), P10721 [N822K]; assay: Inhibition of TEL fused c-KIT N822K mutant (unknown origin) transfected in mouse BAF3 cells assessed as growth inhibition after 72 hrs by CCK8 assay; type: cell-based; how it was run: as §1
Sequence of Mast/stem cell growth factor receptor Kit (Homo sapiens), P10721 [N822K] (P10721 whole entry N822K, the tested form may be a part): as the sequence (P10721 whole entry T670I, the tested form may be a part) above, with I670T, N822K counted along it

[14] = system: Mast/stem cell growth factor receptor Kit (Homo sapiens), P10721 [A829P]; assay: Inhibition of TEL fused c-KIT A829P mutant (unknown origin) transfected in mouse BAF3 cells assessed as growth inhibition after 72 hrs by CCK8 assay; type: cell-based; how it was run: as §1
Sequence of Mast/stem cell growth factor receptor Kit (Homo sapiens), P10721 [A829P] (P10721 whole entry A829P, the tested form may be a part): as the sequence (P10721 whole entry T670I, the tested form may be a part) above, with I670T, A829P counted along it

GISTT1 [15] = assay: Antiproliferative activity against human GISTT1 cells harboring c-KIT 560 to 578 deletion mutant incubated for 72 hrs by CCK8 assay; type: functional; conditions: GISTT1, 72 h
How it was run: (§2)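 Adherent GIST cells seeded at 1.5-5 × 10^4 cells/mL and left overnight at 37 °C, 5% CO2. Medium then replaced with medium holding serial compound dilutions; 72 h incubation. Viability by CCK-8, absorbance at 450 nm, normalized to DMSO control; GI50 from dose-response fit.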

GIST882 = assay: Antiproliferative activity against human GIST882 cells harboring c-KIT K642E mutant incubated for 72 hrs by CCK8 assay; type: functional; conditions: GIST882, 72 h; how it was run: as §2
GISTT1 [16] = assay: Antiproliferative activity against human GISTT1 cells harboring c-KIT 560 to 578 deletion/T670I double mutant incubated for 72 hrs by CCK8 assay; type: functional; conditions: GISTT1, 72 h; how it was run: as §2
[17] = Antiproliferative activity against human GIST5R cells harboring c-KIT 560 to 578 deletion/T670I double mutant incubated for 72 hrs by CCK8 assay; type: functional; how it was run: as §2
[18] = Antiproliferative activity against human GIST48B cells incubated for 72 hrs by CCK8 assay; type: functional; how it was run: as §2
[19] = Antitumor activity against human GIST5R cells xenografted in nude mouse assessed as tumor weight at 100 mg/kg, po administered […] via gavage for 28 days (reference value: 0.59g); type: functional
How it was run: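 Female nu/nu mice (5 weeks old) given subcutaneous right-flank GIST-5R cells in Matrigel. Dosing began at tumors of 200-400 mm3; randomized, 4 mice per group. Daily oral dosing (QD) at 25, 50 or 100 mg/kg in 0.5% methylcellulose/0.4% Tween80, or vehicle alone, for 28 days. Body weight and tumor volume, (W²×L)/2, measured daily; mean±SEM.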

[20] = system: Mast/stem cell growth factor receptor Kit (Homo sapiens), P10721 [UNDEFINED MUTATION]; conditions: GISTT1, 1 uM
Sequence of Mast/stem cell growth factor receptor Kit (Homo sapiens), P10721 [UNDEFINED MUTATION] (P10721 whole entry, looked up, change not shown): as the sequence (P10721 whole entry T670I, the tested form may be a part) above, with I670T counted along it

[21] = system: Mast/stem cell growth factor receptor Kit (Homo sapiens), P10721 [UNDEFINED MUTATION]; conditions: GISTT1, 1 uM; remark: listed apart in the source
[22] = system: Mast/stem cell growth factor receptor Kit (Homo sapiens), P10721 [UNDEFINED MUTATION]; conditions: 1 uM

Sequence of Mast/stem cell growth factor receptor Kit (P10721 whole entry, the tested form may be a part): as the sequence (P10721 whole entry T670I, the tested form may be a part) above, with I670T counted along it

GI50 [1]: 105 nM | GI50 [2]: 108 nM | GI50 [3]: 12 nM | GI50 [4]: 5 nM | GI50 [5]: 2 nM | GI50 [6]: 7 nM | GI50 [7]: 13 nM | GI50 [8]: 14 nM | GI50 [9]: 129 nM | GI50 [10]: 2020 nM | GI50 [11]: 1820 nM | GI50 [12]: 156 nM | GI50 [13]: 1720 nM | GI50 [14]: 406 nM
Structure (SMILES): CNC(=O)c1ccccc1Sc1ccc2c(/C=C/c3ccccn3)n[nH]c2c1 [AXITINIB]

GI50 [1]: 364 nM | GI50 [4]: 5 nM | GI50 [5]: 1 nM | GI50 [6]: 115 nM | GI50 [8]: 2300 nM | GI50 [12]: 267 nM | inhibition [20]: inactive | inhibition [21]: inactive | inhibition [22]: inactive
Structure (SMILES): Cc1ccc(NC(=O)c2ccc(CN3CCN(C)CC3)cc2)cc1Nc1nccc(-c2cccnc2)n1 [IMATINIB]
GI50 (GISTT1 [15]): 26 nM | GI50 (GIST882): 58 nM | GI50 (GISTT1 [16]): > 10000 nM | GI50 [17]: > 10000 nM | GI50 [18]: > 10000 nM | Activity [19]: 0.41 g
